# Screens (PubChem)
# PMI act satM6P: PMI (human) activation, high substrate; coupled PMI enzyme assay, resazurin fluorescence, 20 min; stronger effect = higher value; 1 = untreated enzyme, 0 = substrate-free blank; activation factor at 20 µM; 190,000 tested, 0.34% active;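 active = activation factor of 2 or more at 20 µM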
# Target sequence (P34949 whole entry, looked up): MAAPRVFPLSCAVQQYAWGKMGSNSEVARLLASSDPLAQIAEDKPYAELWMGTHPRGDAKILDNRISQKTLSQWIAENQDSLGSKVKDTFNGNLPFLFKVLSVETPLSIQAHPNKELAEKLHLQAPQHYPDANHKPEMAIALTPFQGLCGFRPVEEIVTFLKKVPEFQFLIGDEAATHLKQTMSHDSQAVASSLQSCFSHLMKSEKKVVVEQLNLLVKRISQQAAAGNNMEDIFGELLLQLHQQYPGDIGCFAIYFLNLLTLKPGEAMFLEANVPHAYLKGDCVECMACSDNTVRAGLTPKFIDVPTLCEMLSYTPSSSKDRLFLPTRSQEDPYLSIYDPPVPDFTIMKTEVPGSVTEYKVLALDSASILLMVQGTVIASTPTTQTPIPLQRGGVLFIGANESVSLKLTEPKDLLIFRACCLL
#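 Test system: Human PMI in coupled enzyme assay | Input: 15 ng/mL PMI | Medium: HEPES-buffered pH 7.4 with magnesium and detergent | Compound: One concentration, 20 µM, in 1% DMSO | Incubation: Enzyme reaction with compound 20 min at room temperature | Detection: Diaphorase-driven resazurin-to-resorufin fluorescence, excitation 544, emission 590 nm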
# L major viab: inhibitors of Leishmania major promastigote growth; inhibition, % at 10 µM; 200,000 tested, 9% active; AID 1063; Leishmania major promastigotes, resazurin fluorescence viability; in the data active = inhibition above about 50%;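 also: promastigotes grown with compound for 44 hours at 28 °C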
# PMI activator: increases human mannose-6-phosphate isomerase activity; AID 1214; purified human PMI, coupled resazurin fluorescence, 20 min; stronger effect = higher value; 1 = vehicle control, 0 substrate-free wells; activation factor at 20 µM; 190,000 tested, 0.005% active; P34949;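 active = activation factor of 2 or more at 20 µM, relative to plate controls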
# PTEN del growth: growth suppressors of cells with PTEN tumor suppressor deletion; HCT116 PTEN-null viability, CellTiter-Glo, 60 h; stronger effect = lower value; viability, % at 10 µM; 140,000 tested, 1.2% active; AID 827;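 active = viability at or below a set limit, 4 SD under the median of all tested compounds, cut at about 3.7% in these data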;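 also: PTEN knockout HCT116 line with beta catenin targeted HCT116 as companion control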
# HCT116 bCat-KO: beta-catenin-lacking colon tumor cell growth suppression; 140,000 tested, 1.5% active; HCT116 beta-catenin knockout viability, CellTiter-Glo, 60 h; stronger effect = lower value; viability, % at 10 µM;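 active = viability at or under a set limit, the compound median less 4 SD, cut at about 6% in these data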;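 also: 0% = Hyamine 1622 control at 20 µM and 100% = untreated cell control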
# Starred values were filed as active, the others as inactive; . = no result given. This is a sample that favours compounds with a hit; in the whole collection about 9.6% have one here.
SMILES,PMI act satM6P,L major viab,PMI activator,PTEN del growth,HCT116 bCat-KO
COCCn1nnnc1C(c1cccs1)N1CCN(c2cc(C)ccc2C)CC1 (stereo not given),1.3,-3.4,1,57.0,58.1
O=C(Cn1nnc2c(cnn2-c2ccc(F)cc2)c1=O)Nc1ccccc1C(F)(F)F,1.1,-7.3,1,.,.
COc1ccc(OCCN2CCN(C3CC(=O)N(CCC(C)C)C3=O)CC2)cc1 (stereo not given),1.1,91.9*,1.1,80.0,90.2
O=C(NCC1COc2ccccc2O1)c1ccc(NC(=O)c2ccco2)cc1 (stereo not given),0.9,55.1*,1,104.2,98.7
CCN(CC)CCn1c(NCc2nc3ccccc3n2Cc2ccccc2)nc2ccccc21,1.1,100.1*,1,38.3,47.4
NC(=O)C1CC(=O)N(c2ccc(OCc3ccccc3Cl)cc2)C1 (stereo not given),1,-4.5,1,.,.
COc1ccc(S(=O)(=O)Nc2cc3c(cc2C(C)=O)OCO3)cc1,.,-6.6,.,.,.
Cc1cccc(OCCNC(=O)c2cccc(Oc3ccc(C(F)(F)F)cc3[N+](=O)[O-])c2)c1,0.9,1.2,0.8,70.7,72.5
Cc1ccccc1NC(=O)C(C#N)Cc1cccnc1 (stereo not given),0.9,-0.5,0.9,84.1,91.0
N/C(=N\OC(=O)Cc1cccs1)c1ccc([N+](=O)[O-])cc1,1,38.5,1,95.3,93.9
CCOC(=O)c1ccccc1NC(=O)c1c(O)c2ccccc2n(CC)c1=O,1,-4.3,0.9,72.7,69.3
CC(C)(C)n1nnnc1C(c1cccc(C#N)c1)N1CCC(Cc2ccccc2)CC1 (stereo not given),0.9,83.4*,0.9,73.5,69.9
COc1ccccc1NC(=O)Nc1ccccc1Br,1,18.1,0.9,.,.
c1ccc(-c2nnc(CN3CCC4(CC3)OCCO4)o2)cc1,0.9,-3.8,0.9,97.2,95.6
CCN1C(=O)c2cccc3c(S(=O)(=O)NCCCN4CCOCC4)ccc1c23,0.9,78.0*,1.1,78.8,80.1
CCN(CC)CCSc1nc(O)c(-c2ccccc2)c(=O)n1-c1ccccc1,1,-3.4,0.9,.,.
CC(C)(C)C1CCC(C(=O)OCC(=O)c2ccc[nH]2)CC1 (stereo not given),0.8,56.9*,0.9,94.3,95.7
c1ccc2nc(-c3ccc(N4CCOCC4)cc3)ccc2c1,0.9,-6.5,1,82.8,85.0
Cc1nn(C)cc1S(=O)(=O)N1CCN(Cc2cccc(Cl)c2)CC1,0.9,11.0,0.9,.,.
Cc1nn(-c2ccccc2)c(OC(=O)c2cccs2)c1S(=O)(=O)c1ccc([N+](=O)[O-])cc1,1,-6.9,0.9,96.7,95.6
O=C(O)CC1NC(=O)N(C2CCCCC2)C1=O (stereo not given),1.1,-8.6,1.2,.,.
OCCCN=c1cc(-c2ccccc2)oc2ccc(Cl)cc12,1.1,100.3*,1,12.3,13.2
COc1ccccc1NS(=O)(=O)c1cccc(NC(=O)NC2CCCCC2)c1,0.8,98.8*,0.8,82.5,80.8
CCOC(=O)N1CCC(n2c(SCC(=O)NCCC3=CCCCC3)nc3ccccc3c2=O)CC1,1,70.3*,0.9,49.4,45.0
O=C(COc1ccc(Cl)cc1Cl)NCC(=O)N/N=C/c1c[nH]c2ccccc12,1,69.8*,1,90.6,80.8
SMILES,PMI act satM6P,L major viab,PMI activator,PTEN del growth,HCT116 bCat-KO
CC(=O)Nc1ccc(S(=O)(=O)Nc2ccc3c(c2)C(=O)OC3)cc1,1,-1.5,1,.,.
O=C(COC(=O)c1cc(-c2cccc3ccccc23)nc2ccccc12)NC1CCS(=O)(=O)C1 (stereo not given),0.8,69.2*,1.1,96.8,92.3
CCC(C)N(C)C1CCN(C(=S)Nc2cccc(SC)c2)CC1 (stereo not given),0.8,75.9*,0.8,.,.
C=CCN1CC(c2nc3ccccc3n2Cc2cccc3ccccc23)CC1=O (stereo not given),0.9,86.7*,0.9,64.1,73.9
CCC(C)(C)NC(=O)C(c1ccco1)N(C(=O)c1csnn1)c1cccc(F)c1 (stereo not given),1,20.0,1,93.1,92.5
CCCOc1cc(CC(=O)NCc2ccco2)ccc1OC,1.1,1.8,1,89.2,98.0
COC(=O)N[C@H](CC(C)=O)c1ccccc1,1,15.1,1.1,97.4,90.1
N#C/C(=C/c1ccc(N2CCCCC2)o1)c1cccc(F)c1,0.9,16.9,0.8,75.9,65.4
CS(=O)(=O)N1CCN(C/C=C/c2ccccc2)CC1,1,2.0,1,102.4,102.4
O=C(CC(C(=O)N1CCc2ccccc21)n1ccnc1)NCc1cccnc1 (stereo not given),1.1,-3.0,1,102.4,93.8
